Test results published in ChEMBL document CHEMBL1126715, “Synthesis and tissue distribution of (m-[125I]iodobenzyl)trozamicol ([125I]MIBT): potential radioligand for mapping central cholinergic innervation” (J Med Chem, 1993).

Tests used:
Rattus norvegicus [1] = organism: Rattus norvegicus; test: Regional kinetics in the rat cerebellum at 180 minutes; type: ADME, organism-based; conditions: in vivo, 3 h
Procedure, shortened: (§1)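 Male Wistar rats (n = 4 per time point) under ether received (+)-radiotracer iv (2 μCi in 100 μL 50% aqueous EtOH). They were killed at 30, 120 or 180 min. Brains were partially frozen and dissected into striatum, cerebellum, cortex and remainder. Regions were γ-counted against injected-dose dilutions and expressed as % injected dose/g tissue.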

Rattus norvegicus [2] = organism: Rattus norvegicus; test: Regional kinetics in the remainder of rat brain at 180 minutes; type: ADME, organism-based; conditions: in vivo, 3 h; procedure, shortened: as §1
Rattus norvegicus [3] = organism: Rattus norvegicus; test: Tissue distribution in rat gonads after 180 minutes (n=3); type: ADME, organism-based, Gonad; conditions: in vivo, 3 h
Procedure, shortened: (§2)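 Male Wistar rats (200-350 g) under ether anesthesia; radiotracer (3-5 μCi in 0.1 mL 50% aqueous ethanol) given iv. At 5, 30, 60 and 180 min, blood was drawn by cardiac puncture and animals were killed by cardiectomy. Organs were weighed and γ-counted against a 1:100 dilution of the injected dose. Results are given as % injected dose/g tissue; ratios are taken between tissue levels.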

Rattus norvegicus [4] = organism: Rattus norvegicus; test: Effect of 4-aminobenzovesamicol on the regional distribution of compound in the rat brain cortex (n=4) [0.23 (0.19-0.25)]; type: ADME, organism-based; conditions: in vivo
Rattus norvegicus [5] = organism: Rattus norvegicus; test: Effect of vesamicol on the accumulation in rat blood [0.05 (0.04-0.06)]; type: ADME, organism-based; conditions: in vivo
Procedure, shortened: (§3)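 Male Wistar rats (n = 4/group) given iv vehicle (100 μL 50% aqueous EtOH) or dl-vesamicol (1.01 μmol/kg); 15 min later iv radiotracer (2.0 μCi in 100 μL 50% aqueous EtOH); killed 30 min post-tracer. Blood by cardiac puncture, organs weighed and γ-counted vs 1:100 injected-dose dilution; % dose/g tissue (range); tissue/blood ratios.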

Rattus norvegicus [6] = organism: Rattus norvegicus; test: Tissue distribution in rat spleen after 180 minutes (n=3); type: ADME, organism-based; conditions: in vivo, 3 h; procedure, shortened: as §2
Rattus norvegicus [7] = organism: Rattus norvegicus; test: Ratio of effect 4-aminobenzovesamicol on regional distribution between rat brain caudate and cortex; type: ADME, organism-based; conditions: in vivo
Rattus norvegicus [8] = organism: Rattus norvegicus; test: Tissue distribution in rat thyroid after 30 minutes (n=3); type: ADME, organism-based, Thyroid gland; conditions: in vivo, 0.5 h; procedure, shortened: as §2
Rattus norvegicus [9] = organism: Rattus norvegicus; test: Tissue distribution in rat gonads after 60 minutes (n=3); type: ADME, organism-based, Gonad; conditions: in vivo, 1 h
Procedure, shortened: (§4)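 Male Wistar rats (200-350 g) under ether, iv [125I]tracer (3-5 μCi in 0.1 mL 50% aqueous EtOH). At 5, 30, 60 or 180 min, blood taken by cardiac puncture and the rat killed by cardiectomy. Organs weighed and γ-counted against 1:100 dilutions of the injected dose; results in % injected dose/g, with range.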

Rattus norvegicus [10] = organism: Rattus norvegicus; test: Tissue distribution in rat blood after 5 minutes (n=3); type: ADME, organism-based; conditions: in vivo; procedure, shortened: as §2
Rattus norvegicus [11] = organism: Rattus norvegicus; test: Tissue distribution in rat liver after 5 minutes (n=3); type: ADME, organism-based; conditions: in vivo; procedure, shortened: as §4
Rattus norvegicus [12] = organism: Rattus norvegicus; test: Tissue distribution in rat muscle after 60 minutes (n=3); type: ADME, organism-based; conditions: in vivo, 1 h; procedure, shortened: as §4
Rattus norvegicus [13] = organism: Rattus norvegicus; test: Tissue distribution in rat blood after 30 minutes (n=3); type: ADME, organism-based; conditions: in vivo, 0.5 h; procedure, shortened: as §2
Rattus norvegicus [14] = organism: Rattus norvegicus; test: Tissue distribution in rat spleen after 60 minutes (n=3); type: ADME, organism-based; conditions: in vivo, 1 h; procedure, shortened: as §2
Rattus norvegicus [15] = organism: Rattus norvegicus; test: Effect of vesamicol on the accumulation in rat heart [0.25 (0.21-0.30)]; type: ADME, organism-based; conditions: in vivo
Procedure, shortened: (§5)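 Male Wistar rats. Pretreatment at t = 0 was iv vehicle (50% aqueous EtOH) or iv dl-vesamicol (1.01 μmol/kg). At 15 min, iv [125I]tracer (2.0 μCi in 100 μL 50% aqueous EtOH) was given; rats were killed 30 min later. Tissues were weighed and γ-counted, and values expressed as % injected dose/g; n = 4 per group.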

Rattus norvegicus [16] = organism: Rattus norvegicus; test: Regional kinetics in the rat brain caudate-putamen at 120 minutes; type: ADME, organism-based; conditions: in vivo, 2 h; procedure, shortened: as §1
Rattus norvegicus [17] = organism: Rattus norvegicus; test: Ratio of effect 4-aminobenzovesamicol on regional distribution between rat brain caudate and cerebellum; type: ADME, organism-based; conditions: in vivo
Rattus norvegicus [18] = organism: Rattus norvegicus; test: Regional kinetics in the rat brain cortex at 30 minutes; type: ADME, organism-based; conditions: in vivo, 0.5 h
Procedure, shortened: (§6)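 Male Wistar rats under ether anaesthesia, iv (+)-[125I]tracer (2 μCi in 100 μL 50% aqueous EtOH); killed at 30, 120 or 180 min. Brains partially frozen and dissected into striatum, cerebellum, cortex and remainder, then counted for radioactivity. Results are % injected dose/g, calculated against counted dilutions of the injected dose.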

Rattus norvegicus [19] = organism: Rattus norvegicus; test: Effect of vesamicol on the accumulation in rat spleen [0.97 (0.89-1.04)]; type: ADME, organism-based; conditions: in vivo; procedure, shortened: as §3
Rattus norvegicus [20] = organism: Rattus norvegicus; test: Tissue distribution in rat spleen after 5 minutes (n=3); type: ADME, organism-based; conditions: in vivo; procedure, shortened: as §4
Rattus norvegicus [21] = organism: Rattus norvegicus; test: Tissue distribution in rat lung after 180 minutes (n=3); type: ADME, organism-based; conditions: in vivo, 3 h; procedure, shortened: as §4
Rattus norvegicus [22] = organism: Rattus norvegicus; test: Effect of vesamicol on the accumulation in rat thyroid [1.77 (1.47-1.93)]; type: ADME, organism-based, Thyroid gland; conditions: in vivo; procedure, shortened: as §5
[23] = Ratio of tissue distribution between rat heart and blood after 120 min; type: ADME, organism-based
Rattus norvegicus [24] = organism: Rattus norvegicus; test: Tissue distribution in rat liver after 30 minutes (n=3); type: ADME, organism-based; conditions: in vivo, 0.5 h; procedure, shortened: as §2
[25] = Ratio of tissue distribution between rat heart and blood after 5 min; type: ADME, organism-based; conditions: heart and blood; procedure, shortened: as §2
Rattus norvegicus [26] = organism: Rattus norvegicus; test: Tissue distribution in rat liver after 180 minutes (n=3); type: ADME, organism-based; conditions: in vivo, 3 h; procedure, shortened: as §4
Rattus norvegicus [27] = organism: Rattus norvegicus; test: Tissue distribution in rat brain after 30 minutes (n=3); type: ADME, organism-based; conditions: in vivo, 0.5 h; procedure, shortened: as §2
Rattus norvegicus [28] = organism: Rattus norvegicus; test: Effect of 4-aminobenzovesamicol on the regional distribution of compound in the rat cerebellum (n=4) [0.12 (0.10-0.13)]; type: ADME, organism-based; conditions: in vivo
Rattus norvegicus [29] = organism: Rattus norvegicus; test: Effect of haloperidol on the regional distribution of compound in the remainder of rat brain (n=4) [0.33 (0.28-0.40)]; type: ADME, organism-based; conditions: in vivo
Rattus norvegicus [30] = organism: Rattus norvegicus; test: Regional kinetics in the rat brain cortex at 120 minutes; type: ADME, organism-based; conditions: in vivo, 2 h; procedure, shortened: as §1
Rattus norvegicus [31] = organism: Rattus norvegicus; test: Tissue distribution in rat heart after 5 minutes (n=3); type: ADME, organism-based; conditions: in vivo; procedure, shortened: as §2
Rattus norvegicus [32] = organism: Rattus norvegicus; test: Tissue distribution in rat muscle after 5 minutes (n=3); type: ADME, organism-based; conditions: in vivo; procedure, shortened: as §2
Rattus norvegicus [33] = organism: Rattus norvegicus; test: Ratio of regional kinetics between rat brain caudate and cortex at 30 minutes; type: ADME, organism-based; conditions: in vivo, 0.5 h
Procedure, shortened: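 Male Wistar rats (n = 4/group) under ether anesthesia, iv (+)-[125I]MIBT (2 μCi in 100 μL 50% aqueous EtOH); killed at 30, 120, 180 min. Brains partially frozen, dissected into striatum, cerebellum, cortex and remainder; radioactivity counted, % dose/g vs injected-dose dilutions; caudate/cortex and caudate/cerebellum ratios.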

Rattus norvegicus [34] = organism: Rattus norvegicus; test: Effect of vesamicol on the accumulation in rat kidney [1.76 (1.55-2.08)]; type: ADME, organism-based; conditions: in vivo; procedure, shortened: as §3
Rattus norvegicus [35] = organism: Rattus norvegicus; test: Effect of vesamicol on the accumulation in rat liver [2.01 (1.65-3.34)]; type: ADME, organism-based; conditions: in vivo; procedure, shortened: as §3
Rattus norvegicus [36] = organism: Rattus norvegicus; test: Effect of 4-aminobenzovesamicol on the regional distribution of compound in the remainder of rat brain (n=4) [0.21 (0.17-0.23)]; type: ADME, organism-based; conditions: in vivo
Rattus norvegicus [37] = organism: Rattus norvegicus; test: Tissue distribution in rat heart after 30 minutes (n=3); type: ADME, organism-based; conditions: in vivo, 0.5 h; procedure, shortened: as §4
Rattus norvegicus [38] = organism: Rattus norvegicus; test: Tissue distribution in rat heart after 180 minutes (n=3); type: ADME, organism-based; conditions: in vivo, 3 h; procedure, shortened: as §2
Rattus norvegicus [39] = organism: Rattus norvegicus; test: Tissue distribution in rat kidney after 5 minutes (n=3); type: ADME, organism-based; conditions: in vivo; procedure, shortened: as §2
Rattus norvegicus [40] = organism: Rattus norvegicus; test: Tissue distribution in rat muscle after 180 minutes (n=3); type: ADME, organism-based; conditions: in vivo, 3 h; procedure, shortened: as §2
Rattus norvegicus [41] = organism: Rattus norvegicus; test: Tissue distribution in rat kidney after 30 minutes (n=3); type: ADME, organism-based; conditions: in vivo, 0.5 h; procedure, shortened: as §2
Rattus norvegicus [42] = organism: Rattus norvegicus; test: Regional kinetics in the rat brain cortex at 180 minutes; type: ADME, organism-based; conditions: in vivo, 3 h; procedure, shortened: as §6
Rattus norvegicus [43] = organism: Rattus norvegicus; test: Tissue distribution in rrat heart after 60 minutes (n=3); type: ADME, organism-based; conditions: in vivo, 1 h; procedure, shortened: as §2

SMILES: O[C@@H]1CCN(Cc2cccc([125I])c2)C[C@H]1N1CCC(c2ccccc2)CC1 (stereo in doubt; (+))
- Dose/g (Rattus norvegicus [1]): 0.17%
- Dose/g (Rattus norvegicus [2]): 0.25%
- Dose/g (Rattus norvegicus [3]): 0.16%
- Dose/g (Rattus norvegicus [4]): 0.15%
- Dose/g (Rattus norvegicus [5]): 0.05%
- Dose/g (Rattus norvegicus [6]): 0.44%
- Ratio (Rattus norvegicus [7]): 1.57
- Dose/g (Rattus norvegicus [8]): 2.33%
- Dose/g (Rattus norvegicus [9]): 0.17%
- Dose/g (Rattus norvegicus [10]): 0.24%
- Dose/g (Rattus norvegicus [11]): 1.6%
- Dose/g (Rattus norvegicus [12]): 0.11%
- Dose/g (Rattus norvegicus [13]): 0.12%
- Dose/g (Rattus norvegicus [14]): 0.86%
- Dose/g (Rattus norvegicus [15]): 0.24%
- Dose/g (Rattus norvegicus [16]): 0.67%
- Ratio (Rattus norvegicus [17]): 2.07
- Dose/g (Rattus norvegicus [18]): 0.65%
- Dose/g (Rattus norvegicus [19]): 0.97%
- Dose/g (Rattus norvegicus [20]): 0.76%
- Dose/g (Rattus norvegicus [21]): 0.39%
- Dose/g (Rattus norvegicus [22]): 2.02%
- Kp at 2 h [23]: 1.6
- Dose/g (Rattus norvegicus [24]): 2.18%
- Kp at 5 min [25]: 4.68
- Dose/g (Rattus norvegicus [26]): 1.18%
- Dose/g (Rattus norvegicus [27]): 0.36%
- Dose/g (Rattus norvegicus [28]): 0.11%
- Dose/g (Rattus norvegicus [29]): 0.17%
- Dose/g (Rattus norvegicus [30]): 0.4%
- Dose/g (Rattus norvegicus [31]): 1.14%
- Dose/g (Rattus norvegicus [32]): 0.34%
- Ratio (Rattus norvegicus [33]): 0.98
- Dose/g (Rattus norvegicus [34]): 0.91%
- Dose/g (Rattus norvegicus [35]): 1.93%
- Dose/g (Rattus norvegicus [36]): 0.15%
- Dose/g (Rattus norvegicus [37]): 0.26%
- Dose/g (Rattus norvegicus [38]): 0.1%
- Dose/g (Rattus norvegicus [39]): 2.25%
- Dose/g (Rattus norvegicus [40]): 0.08%
- Dose/g (Rattus norvegicus [41]): 1.32%
- Dose/g (Rattus norvegicus [42]): 0.25%
- Dose/g (Rattus norvegicus [43]): 0.15%
